Measurements from ChEMBL document CHEMBL3813688, “Synthesis, antitumor activity and mechanism of action of novel 1,3-thiazole derivatives containing hydrazide-hydrazone and carboxamide moiety” (Bioorg Med Chem Lett, 2016).
Values after ≈ are worked out from the molar mass of the structure shown.

Tests used:
[1] = test system: HepG2; assay: Cell cycle arrest in human HepG2 cells assessed as accumulation at G1 phase at 0.55 ug/ml after 48 hrs by propidium iodide staining based flow cytometry (reference value: 57.68 %); assay type: functional
[2] = test system: HepG2; assay: Cell cycle arrest in human HepG2 cells assessed as accumulation at G2 phase at 0.55 ug/ml after 48 hrs by propidium iodide staining based flow cytometry (reference value: 6.89 %); assay type: functional
[3] = test system: HepG2; assay: Induction of apoptosis in human HepG2 cells assessed as late apoptotic cells at 0.55 ug/ml after 24 to 48 hrs by Annexin V-FITC/propidium iodide staining based flow cytometry (reference value: 0.1 %); assay type: functional
[4] = test system: MCF7; assay: Cytotoxicity against human MCF7 cells assessed as cell growth inhibition after 72 hrs by MTT assay; assay type: functional, cell-based; conditions: MCF7, 72 h
Method in brief: (§1)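 MTT growth assay in human cancer lines (MCF-7, HepG2, BGC-823, HeLa, A549), 72 h after treatment; 5-fluorouracil as reference. IC50 (μg/mL) taken as concentration giving 50% growth inhibition versus untreated control.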

[5] = test system: HepG2; assay: Cell cycle arrest in human HepG2 cells assessed as accumulation at S phase at 1.1 ug/ml after 48 hrs by propidium iodide staining based flow cytometry (reference value: 35.42 %); assay type: functional
[6] = test system: HepG2; assay: Induction of apoptosis in human HepG2 cells assessed as necrotic cells at 0.55 ug/ml after 24 to 48 hrs by Annexin V-FITC/propidium iodide staining based flow cytometry (reference value: 1.8 %); assay type: functional
[7] = Cytotoxicity against human HL7702 cells assessed as cell growth inhibition after 72 hrs by MTT assay; assay type: cell-based; conditions: L02, 72 h
[8] = test system: HepG2; assay: Cell cycle arrest in human HepG2 cells assessed as accumulation at S phase after 48 hrs by propidium iodide staining based flow cytometry; assay type: functional
[9] = test system: HepG2; assay: Cytotoxicity against human HepG2 cells assessed as cell growth inhibition after 72 hrs by MTT assay; assay type: functional, cell-based; conditions: HepG2, 72 h; method in brief: as §1
[10] = test system: HepG2; assay: Cell cycle arrest in human HepG2 cells assessed as accumulation at sub-G1 phase at 1.1 ug/ml after 48 hrs by propidium iodide staining based flow cytometry relative to control; assay type: functional
[11] = test system: HepG2; assay: Cell cycle arrest in human HepG2 cells assessed as accumulation at sub-G1 phase at 0.55 ug/ml after 48 hrs by propidium iodide staining based flow cytometry relative to control; assay type: functional
[12] = test system: HepG2; assay: Induction of apoptosis in human HepG2 cells assessed as viable cells at 1.1 ug/ml after 24 to 48 hrs by Annexin V-FITC/propidium iodide staining based flow cytometry (reference value: 95.6 %); assay type: functional; conditions: read-out: Activity
[13] = test system: HepG2; assay: Induction of apoptosis in human HepG2 cells assessed as early apoptotic cells at 1.1 ug/ml after 24 to 48 hrs by Annexin V-FITC/propidium iodide staining based flow cytometry (reference value: 2.5 %); assay type: functional
[14] = test system: HepG2; assay: Induction of apoptosis in human HepG2 cells assessed as viable cells at 0.55 ug/ml after 24 to 48 hrs by Annexin V-FITC/propidium iodide staining based flow cytometry (reference value: 95.6 %); assay type: functional; conditions: read-out: Activity
[15] = test system: HepG2; assay: Cytotoxicity against human HepG2 cells assessed as cell growth inhibition at 20 ug/ml after 72 hrs by MTT assay; assay type: functional; conditions: HepG2, 72 h, read-out: GI
[16] = test system: HepG2; assay: Induction of apoptosis in human HepG2 cells assessed as early apoptotic cells at 0.55 ug/ml after 24 to 48 hrs by Annexin V-FITC/propidium iodide staining based flow cytometry (reference value: 2.5 %); assay type: functional
[17] = test system: HepG2; assay: Cell cycle arrest in human HepG2 cells assessed as accumulation at S phase at 0.55 ug/ml after 48 hrs by propidium iodide staining based flow cytometry (reference value: 35.42 %); assay type: functional
[18] = test system: HepG2; assay: Induction of apoptosis in human HepG2 cells assessed as late apoptotic cells at 1.1 ug/ml after 24 to 48 hrs by Annexin V-FITC/propidium iodide staining based flow cytometry (reference value: 0.1 %); assay type: functional
[19] = test system: HepG2; assay: Cell cycle arrest in human HepG2 cells assessed as accumulation at G1 phase at 1.1 ug/ml after 48 hrs by propidium iodide staining based flow cytometry (reference value: 57.68 %); assay type: functional
[20] = Cytotoxicity against human BCG823 cells assessed as cell growth inhibition after 72 hrs by MTT assay; assay type: functional, cell-based; conditions: BCG823, 72 h; method in brief: as §1
[21] = test system: HeLa; assay: Cytotoxicity against human HeLa cells assessed as cell growth inhibition after 72 hrs by MTT assay; assay type: functional, cell-based; method in brief: as §1
[22] = test system: HepG2; assay: Cell cycle arrest in human HepG2 cells assessed as accumulation at G2 phase at 1.1 ug/ml after 48 hrs by propidium iodide staining based flow cytometry (reference value: 6.89 %); assay type: functional
[23] = test system: A549; assay: Cytotoxicity against human A549 cells assessed as cell growth inhibition after 72 hrs by MTT assay; assay type: functional, cell-based; conditions: A549, 72 h; method in brief: as §1
[24] = test system: HepG2; assay: Induction of apoptosis in human HepG2 cells assessed as necrotic cells at 1.1 ug/ml after 24 to 48 hrs by Annexin V-FITC/propidium iodide staining based flow cytometry (reference value: 1.8 %); assay type: functional

Cc1nc(N(C)C(=O)NC(=O)c2c(F)cccc2F)sc1C(=O)N/N=C/c1ccccc1C(F)(F)F
Activity [1]: 41.02% | Activity [2]: 2.11% | Activity [3]: 0.4% | IC50 [4]: 7.34 µg/mL (≈ 14 µM) | Activity [5]: 88.17% | Activity [6]: 1.4% | IC50 [7]: 9.43 µg/mL (≈ 17.9 µM) | Activity [8]: Dose-dependent effect | IC50 [9]: 1.11 µg/mL (≈ 2.11 µM) | Activity [10]: 66.72% | Activity [11]: 34.5% | viability at 1.1 µg/mL [12]: 80.9% | Activity [13]: 16.5% | viability at 0.55 µg/mL [14]: 91.2% | inhibition of growth at 20 µg/mL [15]: 90% | Activity [16]: 7% | Activity [17]: 56.87% | Activity [18]: 0.3% | Activity [19]: 11.83% | IC50 [20]: 7.88 µg/mL (≈ 15 µM) | IC50 [21]: 6.51 µg/mL (≈ 12.4 µM) | Activity [22]: 0% | IC50 [23]: 5.43 µg/mL (≈ 10.3 µM) | Activity [24]: 2.3%
